This note sets out measurements from ChEMBL document CHEMBL1777791, “Protective effect of ε-viniferin on β-amyloid peptide aggregation investigated by electrospray ionization mass spectrometry” (Bioorg Med Chem, 2011).

Data set [1] in a line: Binding affinity to amyloid beta (1 to 40) assessed as non-covalent protein-compound complex formation at 10 uM using 35% methanol by electrospray ionization mass spectrometry analysis. The procedure, abridged: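 ESI ion-trap MS by direct infusion at 180 µL/h. Aβ(1-40) and compound mixed 1:1 molar (10 µM) in 35% methanol. Spectra recorded over m/z 150–2000 in positive and negative ion modes at normal scan resolution. Non-covalent complex ions identified.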

Data set [2] can be described thus: Inhibition of amyloid beta (1 to 40) fibril formation at 5 uM by UV-visible spectrometry analysis. The procedure, abridged: (§1)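 Full-length Aβ stock (1 mM) prepared in sterile water at 4 °C by brief vortexing, then sonicated 10 min. Polyphenol stock 1 mg/mL in MeOH. Reaction used 10 mM phosphate buffer, pH 7.2, 50 µM peptide final and polyphenol at 5 or 10 µM final. Fibril formation followed by UV–visible spectrophotometry.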

Data set [3] can be described thus: Inhibition of amyloid beta (1 to 40) fibril formation at 10 uM by UV-visible spectrometry analysis. The procedure, abridged:
as §1

The test system of data set [4] is PC-12. Nature of the data set: Antiamyloidogenic activity in rat PC12 cells assessed as protection against amyloid beta (25 to 35)-induced cell death at 10 uM after 24 hrs by MTT assay. The class given is functional. The procedure, abridged:
(§2)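 PC12 cells kept in DMEM-Glutamax with 15% heat-inactivated horse serum, 2.5% FBS and antibiotics at 37 °C, 10% CO2, on poly-D-lysine. Seeded 10,000 cells/well and grown 24 h. Aβ was preincubated with or without compound at 37 °C for 48 h, diluted in medium and added (Aβ final 10 µM). After 24 h, MTT 0.5 mg/ml for 3 h at 37 °C, DMSO solubilisation, A595. Read-out is % of control cells.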

Data set [5] is described as follows: Inhibition of amyloid beta (1 to 42) fibril formation at 10 uM by UV-visible spectrometry analysis. The procedure, abridged:
as §1

The nature of data set [6]: Inhibition of amyloid beta (25 to 35) fibril formation at 10 uM by UV-visible spectrometry analysis. The gist of the method:
(§3)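 Aβ(25-35) stock (1 mM) prepared in sterile water at 4 °C by brief vortexing, then sonicated 10 min. Polyphenol stock 1 mg/mL in MeOH. Reaction used 10 mM phosphate buffer, pH 7.2, 100 µM peptide final and polyphenol at 5 or 10 µM final. Fibril formation followed by UV–visible spectrophotometry.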

Data set [7] concerns PC-12. Nature of the data set: Antiamyloidogenic activity in rat PC12 cells assessed as protection against amyloid beta (1 to 42)-induced cell death at 10 uM after 24 hrs by MTT assay. It is filed as functional. The gist of the method:
as §2

Data set [8] in a line: Inhibition of amyloid beta (1 to 42) fibril formation at 5 uM by UV-visible spectrometry analysis. The gist of the method:
as §1

The subject of data set [9] is PC-12. The data set is described as follows: Cytotoxicity against rat PC12 cells up to 10 uM after 24 hrs by MTT assay. To be noted: pc-12, 24 h.
The test system of data set [10] is PC-12. Nature of the data set: Antiamyloidogenic activity in rat PC12 cells assessed as protection against amyloid beta (1 to 40)-induced cell death at 10 uM after 24 hrs by MTT assay. It is filed as functional. The gist of the method:
as §2

Data set [11] is described as follows: Inhibition of amyloid beta (25 to 35) fibril formation by UV-visible spectrometry analysis. The gist of the method: as §3

Active and inactive are the calls of the source. The rule behind the calls is not given here. Bounds are passed on as bounds.

Take `O=C(O)/C=C/c1ccc(O)cc1`: the result in [1] was inactive.

Regarding `OC[C@H]1O[C@@H](Oc2cc(/C=C/c3ccc(O)cc3)c3c(c2)O[C@H](c2ccc(O)cc2)[C@H]3c2cc(O)cc(O)c2)[C@H](O)[C@@H](O)[C@@H]1O`, the inhibition in [2] came out at 59%; in data set [3], 97%; in data set [5] it was 89%; in [6] it was 93%; in data set [8], 70%. Moreover, the outcome in data set [1] was Active. Besides, the Activity in the data set on PC-12 [4] is on record as 80%; in the data set with PC-12 [7], 87%; in the data set on PC-12 [9] it was “Non-toxic”; in the data set on PC-12 [10] it was 79%. In data set [11], this compound gave an IC50 below 1000 nM.

In the case of `Oc1ccc(/C=C/c2cc(O)cc(O)c2)cc1`, the inhibition came to 22% in data set [2], 52% in data set [3], 61% in data set [5] and 63% in [6].
